Results taken from ChEMBL document CHEMBL1828506, “New fluorine-containing hydrazones active against MDR-tuberculosis” (Eur J Med Chem, 2011).
pIC50: −log10 of the molar value. Values after ≈ are worked out from the molar mass of the structure shown.

Experiments:
[1] = tested on: Mycobacterium avium; test: Antimycobacterial activity against Mycobacterium avium CNTC 330/88 after 14 days; format: functional; settings: CNTC 330/88, 336 h
[2] = tested on: Mycobacterium avium; test: Antimycobacterial activity against Mycobacterium avium CNTC 330/88 after 21 days; format: functional; settings: CNTC 330/88, 504 h
[3] = tested on: Mycobacterium kansasii; test: Antimycobacterial activity against Mycobacterium kansasii CNTC My 235/80 after 7 days; format: functional; settings: CNTC My 235/80, 168 h
[4] = tested on: Mycobacterium kansasii; test: Antimycobacterial activity against Mycobacterium kansasii CNTC My 235/80 after 14 days; format: functional; settings: CNTC My 235/80, 336 h
[5] = tested on: Mycobacterium kansasii; test: Antimycobacterial activity against Mycobacterium kansasii CNTC My 235/80 after 21 days; format: functional; settings: CNTC My 235/80, 504 h
[6] = tested on: Mycobacterium kansasii; test: Antimycobacterial activity against Mycobacterium kansasii CNTC 6509/96 after 7 days; format: functional; settings: CNTC 6509/96, 168 h
[7] = tested on: Mycobacterium kansasii; test: Antimycobacterial activity against Mycobacterium kansasii CNTC 6509/96 after 14 days; format: functional; settings: CNTC 6509/96, 336 h
[8] = tested on: Mycobacterium kansasii; test: Antimycobacterial activity against Mycobacterium kansasii CNTC 6509/96 after 21 days; format: functional; settings: CNTC 6509/96, 504 h
[9] = tested on: HepG2; test: Cytotoxicity against human HepG2 cells measured after overnight incubation by MTT assay; format: cell-based
Summary of the method: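 HepG2 cells in phenol-red-free RPMI-1640 with 10% FCS, 2 mM L-glutamine and gentamycin, seeded at 5 × 10³ per well. After 24 h at 37 °C, cells were exposed overnight to compound in serum-free medium. MTT (2 mg/mL) for 4 h, formazan dissolved in DMSO, read as OD540 minus OD620. % cytotoxicity versus untreated controls; IC50 taken from dose-response curves. Two independent experiments, 4–8 parallel measurements.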

[10] = tested on: Mycobacterium tuberculosis; test: Antimycobacterial activity against Mycobacterium tuberculosis H37Rv ATCC 27294 after 28 days by colony forming unit determination; format: functional; settings: H37Rv ATCC 27294, 672 h
Summary of the method: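 Compounds added to Sula liquid medium as DMSO solutions (DMSO at most 2%), incubated at 37 °C for 28 days. MIC is the lowest concentration giving visible growth inhibition. Activity was confirmed by CFU counts after subculture onto drug-free Löwenstein-Jensen solid medium.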

[11] = Selectivity index, ratio of IC50 for human HepG2 cells to MIC for Mycobacterium tuberculosis H37Rv ATCC 27294; format: functional
[12] = tested on: PBMC; test: Cytotoxicity against human PBMC measured after overnight incubation by MTT assay; format: cell-based
Summary of the method: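 Freshly prepared human PBMC in phenol-red-free RPMI-1640 with 10% FCS, 2 mM L-glutamine and gentamycin, 2.0 × 10⁵ cells per well. After 24 h at 37 °C, overnight compound exposure in serum-free medium. MTT for 4 h, formazan in DMSO, OD540 minus OD620. % cytotoxicity versus controls; IC50 from dose-response curves. Two independent experiments.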

[13] = tested on: SH-SY5Y; test: Cytotoxicity against human SH-SY5Y cells measured after overnight incubation by MTT assay; format: cell-based
Summary of the method: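 SH-SY5Y neuroblastoma cells in phenol-red-free DMEM with 10% FCS, 2 mM L-glutamine, gentamycin and 1% NEAA, 7.5 × 10³ per well. After 24 h at 37 °C, overnight compound exposure in serum-free medium. MTT readout (OD540 minus OD620) against untreated controls; IC50 from dose-response curves. Two independent experiments.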

Row | SMILES | MIC [1] | MIC [2] | MIC [3] | MIC [4] | MIC [5] | MIC [6] | MIC [7] | MIC [8] | pIC50 [9] | MIC [10] | Selectivity Index [11] | pIC50 [12] | pIC50 [13]
1 | O=C(N/N=C/NC(=O)c1cnccn1)c1ccc(C(F)(F)F)cc1 | > 1000 µM | > 1000 µM | 250 µM (≈ 84.3 µg/mL) | 250 µM (≈ 84.3 µg/mL) | 250 µM (≈ 84.3 µg/mL) | 250 µM (≈ 84.3 µg/mL) | 500 µM (≈ 169 µg/mL) | 500 µM (≈ 169 µg/mL) | < 3.20 |  |  |  | 
2 | CCn1cc(C(=O)O)c(=O)c2cc(F)c(N3CCN(/C=N/NC(=O)c4ccc(C(F)(F)F)cc4)CC3)cc21 | 500 µM (≈ 267 µg/mL) | 500 µM (≈ 267 µg/mL) | 2 µM (≈ 1.07 µg/mL) | 4 µM (≈ 2.13 µg/mL) | 8 µM (≈ 4.27 µg/mL) | 2 µM (≈ 1.07 µg/mL) | 4 µM (≈ 2.13 µg/mL) | 8 µM (≈ 4.27 µg/mL) | < 4.43 | 5 µg/mL (≈ 9.37 µM) | 3.98 | 3.58 | 3.97
3 | CCn1cc(C(=O)O)c(=O)c2cc(F)c(N3CCNCC3)cc21 [NORFLOXACIN] | 125 µM (≈ 39.9 µg/mL) | 250 µM (≈ 79.8 µg/mL) | 8 µM (≈ 2.55 µg/mL) | 16 µM (≈ 5.11 µg/mL) | 16 µM (≈ 5.11 µg/mL) | 2 µM (≈ 0.639 µg/mL) | 8 µM (≈ 2.55 µg/mL) | 8 µM (≈ 2.55 µg/mL) | < 3.30 | 5 µg/mL (≈ 15.7 µM) | 31.85 | < 3.30 | < 3.30
4 | CCn1cc(C(=O)O)c(=O)c2cc(F)c(N3CCN(/C=N/NC(=O)c4ccc(F)cc4)CC3)cc21 | 125 µM (≈ 60.4 µg/mL) | 250 µM (≈ 121 µg/mL) | 16 µM (≈ 7.74 µg/mL) | 32 µM (≈ 15.5 µg/mL) | 62.5 µM (≈ 30.2 µg/mL) | 32 µM (≈ 15.5 µg/mL) | 62.5 µM (≈ 30.2 µg/mL) | 62.5 µM (≈ 30.2 µg/mL) | < 3.10 |  |  | < 3.48 | 
5 | Nc1ccc(C(=O)O)c(O)c1 [AMINOSALICYLIC ACID] | 32 µM (≈ 4.9 µg/mL) | 125 µM (≈ 19.1 µg/mL) | 125 µM (≈ 19.1 µg/mL) | 1000 µM (≈ 153 µg/mL) | > 1000 µM | 32 µM (≈ 4.9 µg/mL) | 125 µM (≈ 19.1 µg/mL) | 500 µM (≈ 76.6 µg/mL) |  | 0.2 µg/mL (≈ 1.31 µM) |  |  | 
6 | CCn1cc(C(=O)O)c(=O)c2cc(F)c(N3CCN(/C=N/NC(=O)c4cccc(F)c4)CC3)cc21 | 125 µM (≈ 60.4 µg/mL) | 250 µM (≈ 121 µg/mL) | 16 µM (≈ 7.74 µg/mL) | 32 µM (≈ 15.5 µg/mL) | 62.5 µM (≈ 30.2 µg/mL) | 16 µM (≈ 7.74 µg/mL) | 16 µM (≈ 7.74 µg/mL) | 32 µM (≈ 15.5 µg/mL) | < 3.41 | 6 µg/mL (≈ 12.4 µM) | 31.67 | < 3.41 | < 3.37
7 | O=C(N/N=C/Nc1ccc(C(=O)O)c(O)c1)c1ccc(C(F)(F)F)cc1 | 32 µM (≈ 11.8 µg/mL) | 125 µM (≈ 45.9 µg/mL) | 62.5 µM (≈ 23 µg/mL) | 125 µM (≈ 45.9 µg/mL) | 250 µM (≈ 91.8 µg/mL) | 62.5 µM (≈ 23 µg/mL) | 62.5 µM (≈ 23 µg/mL) | 125 µM (≈ 45.9 µg/mL) |  | 4 µg/mL (≈ 10.9 µM) |  |  | 
8 | O=C(N/N=C/N1CCN(c2cc3c(cc2F)c(=O)c(C(=O)O)cn3C2CC2)CC1)c1cccc(F)c1 | 125 µM (≈ 61.9 µg/mL) | 250 µM (≈ 124 µg/mL) | 4 µM (≈ 1.98 µg/mL) | 4 µM (≈ 1.98 µg/mL) | 8 µM (≈ 3.96 µg/mL) | 4 µM (≈ 1.98 µg/mL) | 4 µM (≈ 1.98 µg/mL) | 4 µM (≈ 1.98 µg/mL) | < 3.09 | 1 µg/mL (≈ 2.02 µM) | 402.38 | < 3.52 | 
9 | NNC(=O)c1ccncc1 [ISONIAZID] | > 250 µM | > 250 µM | 250 µM (≈ 34.3 µg/mL) | > 250 µM | > 250 µM | 2 µM (≈ 0.274 µg/mL) | 4 µM (≈ 0.549 µg/mL) | 4 µM (≈ 0.549 µg/mL) | < 3.00 | 0.01 µg/mL (≈ 0.0729 µM) |  | 2.33 | 
10 | O=C(N/N=C/NC(=O)c1cnccn1)c1cccc(F)c1 | > 500 µM | > 500 µM | 250 µM (≈ 71.8 µg/mL) | 250 µM (≈ 71.8 µg/mL) | > 500 µM | 250 µM (≈ 71.8 µg/mL) | > 500 µM | > 500 µM | < 3.89 |  |  | < 3.52 | 
